# EP2 modulator: EP2 receptor (human) modulation | actives 0.83% (n = 260,000) | induction, % at 25 µM | AID 940 | EP2-expressing cells, cAMP HTRF FRET, PGE2 co-stimulation;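 active = compounds whose cAMP rise, as percent of the full-agonist control response, exceeds 60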;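 note: rat C6 glioma line stably carrying human EP2 under a CMV promoter; the protocol text gives 20 µM as final concentration; 100% = response of wells given 1 µM PGE2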
# Target sequence (P43116 whole entry, looked up): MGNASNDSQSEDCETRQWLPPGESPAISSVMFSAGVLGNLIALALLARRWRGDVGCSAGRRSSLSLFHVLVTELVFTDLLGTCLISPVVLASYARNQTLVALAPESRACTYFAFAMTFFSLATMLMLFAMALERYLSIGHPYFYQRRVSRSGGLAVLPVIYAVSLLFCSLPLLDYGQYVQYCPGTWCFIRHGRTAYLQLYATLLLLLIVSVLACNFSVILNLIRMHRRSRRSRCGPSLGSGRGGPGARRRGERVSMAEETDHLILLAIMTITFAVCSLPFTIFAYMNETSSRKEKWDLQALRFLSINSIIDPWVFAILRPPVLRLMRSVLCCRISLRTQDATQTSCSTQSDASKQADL
# Thrombin inh: blocks human thrombin protease activity. P00734. alpha-thrombin, Boc-VPR-AMC fluorogenic substrate cleavage. inhibition, % at 5 µM. actives 0.26% (n = 220,000);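 active = inhibition at or above 40%; inactive = inhibition below 40%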;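 note: 0% = enzyme with no compound and 100% = wells without enzyme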
#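 Material: human alpha-thrombin protein; Also added: Boc-VPR-AMC substrate, 15 µM final; Timing: enzyme reaction carried out at room temperature; Signal: fluorescence, ex 355 nm, em 460 nm; Measure: % inhibition of thrombin; Controls: enzyme without compound as high, wells lacking enzyme as low.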
# FXIa inh 1536: factor XIa (human) inhibition; P03951; purified FXIa, Boc-Glu-Ala-Arg-AMC fluorogenic substrate; inhibition, % at 5 µM; actives 0.14% (n = 220,000); AID 798;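 active = inhibition of at least 40%; inactive = inhibition below 40%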;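 note: fluorescence of freed AMC excited at 355 nm; 0% = enzyme without compound and 100% = no enzyme blank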
# PGE2 EP2 inh: EP2 receptor (human) inhibition | inhibition, % at 25 µM | actives 0.52% (n = 260,000) | C6 glioma cells expressing human EP2, cAMP TR-FRET; cells stimulated with saturating PGE2 | AID 1422 | P43116;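 active = percent inhibition above 40 after rounding to a whole number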;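 note: rat C6 glioma host cells with rolipram phosphodiesterase inhibitor present; the protocol text gives 20 µM as final concentration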
# KLK5 inh: inhibitors of human kallikrein 5; recombinant hK5, fluorogenic AMC substrate cleavage; inhibition, % at 5 µM; AID 873; actives 0.59% (n = 210,000);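 active = inhibition of 40% or more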;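 note: 0% = enzyme controls without compound and 100% = no-enzyme blanks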
# Target sequence (Q9Y337 67-293 limits assumed): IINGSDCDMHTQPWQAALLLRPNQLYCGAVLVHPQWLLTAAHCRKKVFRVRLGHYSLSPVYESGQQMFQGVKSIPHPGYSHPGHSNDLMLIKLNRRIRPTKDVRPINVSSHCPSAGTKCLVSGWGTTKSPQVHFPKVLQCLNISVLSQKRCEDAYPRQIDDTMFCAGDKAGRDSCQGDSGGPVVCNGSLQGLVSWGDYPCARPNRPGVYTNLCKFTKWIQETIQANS
# FXIIa inh 1536: factor XIIa (human) inhibition; P00748; purified FXIIa, Boc-QGR-AMC fluorogenic substrate, 2 h; inhibition, % at 5 µM; actives 0.3% (n = 220,000); in the data active = inhibition above about 40%;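 note: 0% = enzyme with no compound and 100% = blank without enzyme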
# Active calls of the source: *; x = not tested or not shown; ! = a repeat was not active. Most compounds without a hit are left out; they make up all but 2.1% or so of the library.
SMILES,EP2 modulator,Thrombin inh,FXIa inh 1536,PGE2 EP2 inh,KLK5 inh,FXIIa inh 1536
O=C(O)C(=Cc1ccc(-c2cc(Cl)ccc2Cl)o1)C(=O)O,-13,x,x,12,x,x
COc1ccccc1-n1c2c(cc(C(=O)N3CCC(C)CC3)c1=O)C(=O)CC(C)(C)C2,12,10,17,7,52*,38
c1ccc(OCCOCCN2CCN(C(c3ccccc3)c3ccccc3)CC2)cc1,61*,-1,5,7,-9,12
N#CC(c1ccccc1)c1ccc(C(=O)c2ccc(F)cc2)cc1 (stereo unspecified),62*,1,4,-1,-7,11
CCSc1nnc(-c2ccncc2)n1C,-20,x,x,14,x,x
COc1ccc(-n2c(=O)c3c(C)c(C)sc3n(Cc3cccc(F)c3)c2=O)c(OC)c1,61*,3,-5,5,-19,-3
Cc1ccc(-c2nnc3n2N=C(c2ccc(Br)cc2)CS3)cc1,27,-6,40,12,-8,53*
Cc1cc(=O)oc2cc(OCCCN3C(=O)c4ccccc4C3=O)ccc12,7,-8,6,4,-4,3
CS(=O)(=O)c1ccc2nc(NC(=O)c3ccc(NS(=O)(=O)c4cccc([N+](=O)[O-])c4)cc3)sc2c1,-10,53*,4,10,3,12
O=[N+]([O-])c1ccc(O)c(/C=N/n2c(CO)nc3ccccc32)c1,-29,2,-4,7,-4,9
COc1cc2c3cc1Oc1cc(ccc1O)C[C@@H]1c4c(cc(OC)c(O)c4Oc4ccc(cc4)C[C@@H]3N(C)CC2)CC[N+]1(C)C,3,x,x,4,x,x
COC1=CC(=O)C=C(OC)C1=O,-24,x,x,75*,x,x
COC(=O)C1=NN(c2ccccc2)C2(S1)S/C(=C\c1ccccc1)C(=O)N2c1ccccc1 (stereo unspecified),11,-6,-5,12,-4,-13
CCOc1ccc(NC(=O)N2CCCC2C(=O)NC2CCCC2)cc1 (stereo unspecified),3,x,x,19,x,x
CN(C)Cc1cc(C(C)(C)C)cc(C(C)(C)C)c1O,10,-8,3,11,0,5
CCOc1ccc(S(=O)(=O)NCCC(=O)OCN2C(=O)c3ccccc3C2=O)cc1,20,1,-2,6,-18,7
CC1(C)N=C(N)N=C(N)N1c1ccccc1,28,4,5,13,-1,19
CCC(c1nnnn1C1CCCC1)N(Cc1cccs1)Cc1cc2cc(OC)ccc2[nH]c1=O (stereo unspecified),56,x,x,9,x,x
O=C1C(=O)c2ncccc2-c2cccnc21,33,x,x,16,x,x
c1ccc([C@H](c2cccc3c2ccc2ccccc23)[C@H](c2ccccc2)c2cccc3c2ccc2ccccc23)cc1,8,x,x,41*,x,x
CC(C)(C)C(=O)Nc1ccc(C(=O)N/N=C/c2ccccc2OC(=O)c2ccccc2)cc1,-43,-3,60*,15,11,-1
O=[N+]([O-])c1ccc2c(c1)c1ccccc1n2CCO,-25,39,24,4,23,50*
COC(=O)c1ccc2nc(NC(=O)C(C)C)sc2c1,-20,-9,-3,5,-8,2
CCOc1cc(/C=N/NC(N)=S)cc(Br)c1OCc1ccccc1C,63*,4,6,8,-5,15
COc1cccc(-n2c(SCC(=O)NC3CCCCC3)nnc2-c2ccoc2C)c1,-25,x,x,7,x,x
SMILES,EP2 modulator,Thrombin inh,FXIa inh 1536,PGE2 EP2 inh,KLK5 inh,FXIIa inh 1536
COc1ccc(CC[N@+]2(C)COc3cc4oc(=O)cc(C)c4cc3C2)cc1OC,16,x,x,51*,x,x
CC(C)N(CCCNC(=O)CC1Oc2ccccc2NC1=O)Cc1ccccc1 (stereo unspecified),-14,8,1,18,55*,22
CN(Cc1ccccc1)S(=O)(=O)c1ccc(OCC(=O)N2CCCCC2)cc1,-40,x,x,9,x,x
CC(=O)c1c(C)[nH]c(C(=O)CSc2nnc(C)s2)c1C,-32,40,28,7,52*,25
Cc1onc(-c2ccccc2Cl)c1C(=O)OCc1cnc(Cl)s1,64*,-5,-7,5,-30,-11
Cc1nn(C)c(C)c1NC(=O)c1cc2n(n1)C(C(F)(F)F)CC(c1ccco1)N2 (stereo unspecified),-6,x,x,9,x,x
Cc1nc(NCCc2ccccc2F)c(C#N)c(C)c1[N+](=O)[O-],31,46*,14,3,25,25
CCOC(=O)Cn1nnnc1CN(Cc1cc2cc(C)cc(C)c2[nH]c1=O)C1CCCCC1,29,x,x,5,x,x
Cc1nc(Sc2ccccc2)c(C#N)c(C)c1[N+](=O)[O-],61*,-7,0,7,-3,9
CCN1CCN(C(=O)c2cnn3c(C(F)F)cc(-c4ccc(C)cc4)nc23)CC1,-11,-5,-6,1,8,-3
CC(=O)NC(CC(=O)OCC(=O)c1c(N)n(C)c(=O)n(C)c1=O)c1ccccc1 (stereo unspecified),-7,-4,34,7,15,40*
O=C(CNC1CCCCCC1)Nc1ccccc1N1CCCCC1,-17,-5,-6,8,-7,5
CC1CCC(C(C)C)C(OC(=O)COC(=O)c2cc(O)ccc2N)C1 (stereo unspecified),43,-7,-11,18,-24,-10
COC(=O)C1CC(=O)c2ccsc2C1 (stereo unspecified),10,49*,-1,0,30,9
COc1ccc(Cc2nnc(NC(=O)c3cccc(Cl)c3)s2)cc1OC,-34,x,x,5,x,x
Oc1cc(-n2cccn2)c(O)cc1-n1cccn1,-47,-10,-5,114*,-6,2
COc1ccc(-c2cc(C(F)(F)F)nc(SCC(=O)NC3CCCCCC3)n2)cc1OC,-61,x,x,26,x,x
COc1ccc(CCCc2n[nH]c(=S)n2C)cc1C,-13,9,30,11,43*,30
O=C(/C=C/c1cccs1)c1ccc(NC(=O)c2cccs2)cc1,-25,x,x,13,x,x
O=c1c2sccc2[nH]c(=S)n1-c1ccccc1,-22,-9,-2,5,24,-3
COc1ccc(C2C(C#N)=C(C)NC3=C2C(=O)c2ccccc23)cc1 (stereo unspecified),-8,-7,5,49*,9,13
Clc1ccc(-c2ccc(SCc3ccccn3)nn2)cc1,5,16,12,6,43*,22
CCOc1ccc(NS(=O)(=O)c2ccc(NC(=S)NC(=O)C(C)C)cc2)cc1,-45,7,1,10,52*,15
CCOC(=O)c1ccccc1NC(=O)Cc1ccccc1OC,62*,-3,7,0,-5,15
COc1cccc(NC(=O)c2c(O)c3cc(OC)c(OC)cc3[nH]c2=O)c1,-13,x,x,12,x,x
SMILES,EP2 modulator,Thrombin inh,FXIa inh 1536,PGE2 EP2 inh,KLK5 inh,FXIIa inh 1536
CCOC(=O)CSc1nnc2c3ccccc3nc(Cc3ccccc3)n12,65*,x,x,9,x,x
c1ccc(Nc2nc(-c3ccncc3)nc3ccccc23)cc1,-6,1,12,3,-1,8
CN1CCN(Cc2nc3ccccc3c(=O)n2Cc2nc(-c3ccc([N+](=O)[O-])cc3)cs2)CC1,-22,37,-7,49*,13,-3
COCCNc1c(-c2ccc(N3CCCC3)cc2C)nc2cnccn12,-28,x,x,x,x,x
Cn1c(=O)n(CC(=O)NC2CCCC2)c2cccnc21,-17,x,x,3,x,x
O=C(O)C[C@H]1OCC=C2C[N+]3([O-])CC[C@@]45c6ccccc6N[C@@H]4[C@@H]1[C@@H]2C[C@H]53 (stereo partly specified),-5,x,x,54*,x,x
